Laboratory results taken from ChEMBL document CHEMBL4828761, “Development and crystallography-aided SAR studies of multifunctional BuChE inhibitors and 5-HT6R antagonists with β-amyloid anti-aggregation properties” (Eur J Med Chem, 2021).
The source made the active and inactive calls. No cut-off for these calls is given here.

Key:
Cholinesterase [1] = target: Cholinesterase (Equus caballus, UniProt P81908); experiment: Inhibition of equine serum BuChE using BTC as substrate preincubated with enzyme for 5 mins followed by substrate addition for 5 mins by Ellman's method; type: cell-free
[2] = target: Amyloid-beta precursor protein (Homo sapiens) (UniProt P05067); experiment: Inhibition of amyloid beta (1 to 42) (unknown origin) self aggregation at 10 uM incubated for 24 to 48 hrs by Thioflavin-T based fluorometric assay; details: time lower […], time upper 48.0 hrs
[3] = target: 5-hydroxytryptamine receptor 6 (Homo sapiens, UniProt P50406); experiment: Displacement of [3H]LSD from human 5HT6 receptor expressed in CHO-K1 membrane incubated for 60 mins by solid scintillation counting analysis; type: cell membranes
Cholinesterase [4] = target: T1, Cholinesterase (Homo sapiens, UniProt P06276); experiment: Inhibition of BuChE in human plasma using BTC as substrate preincubated with enzyme for 5 mins followed by substrate addition for 5 mins by Ellman's method; type: cell-free
In short: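 Human plasma BuChE at 0.384 U/mL final, with DTNB in 0.1 M phosphate pH 8.0. […] BTC solution (0.00375 M) added; A412 after 5 min. Run in triplicate; IC50 from nonlinear regression of residual activity versus concentration.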

Cholinesterase [5] = target: T1, Cholinesterase; experiment: Inhibition of BuChE in human plasma using BTC as substrate at 10 uM preincubated with enzyme for 5 mins followed by substrate addition for 5 mins by Ellman's method relative to control; type: cell-free; details: time 10.0 min
In short: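 Human plasma BuChE at 0.384 U/mL final, with DTNB in 0.1 M phosphate buffer pH 8.0. Compound at 10 µM screened, preincubated 5 min at 36 °C.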

[6] = target: Cholinesterase (Equus caballus) (UniProt P81908); experiment: Reversible inhibition of equine serum BuChE using BTC as substrate at 10XIC50 preincubated with 100-fold diluted enzyme for 120 mins followed by substrate addition and measured after 5 mins by 100-fold dilution assay; type: cell-free; details: time 125.0 min
In short: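 Equine BuChE preincubated with inhibitor at 100-fold the final enzyme concentration for 30, 60 or 120 min at 25 °C. Then diluted 100-fold into 0.1 M phosphate pH 8 with DTNB. BTC (0.00375 M) added; A412 read after 5 min. Activity recovery compared with enzyme/vehicle blanks; two independent experiments, each in quadruplicate.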

[7] = Half life in CD-1 mouse plasma at 3 mg/kg, iv measured for 480 mins by LC-ESI-MS/MS analysis; type: ADME, organism-based
In short: (§1)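 Adult male CD-1 mice (20–25 g), dosed in saline i.v. 3 mg/kg or intragastrically 30 mg/kg; 6 animals per time point. Under i.p. ketamine/xylazine anaesthesia, blood collected after decapitation into heparinized tubes, plasma separated; brain homogenized in pH 7.4 phosphate buffer (1:2.5). Acetonitrile precipitation with internal standard, LC/ESI-MS/MS on C18 with formic acid eluents; non-compartmental parameters.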

[8] = Cmax in CD-1 mouse brain at 30 mg/kg, po measured for 480 mins by LC-ESI-MS/MS analysis; type: ADME, organism-based; set-up: route oral, dose 30 mg/kg, time 480 min; in short: as §1
[9] = MRT in CD-1 mouse plasma at 3 mg/kg, iv measured for 480 mins by LC-ESI-MS/MS analysis; type: ADME, organism-based; details: in vivo, 8 h; in short: as §1
[10] = Oral bioavailability in CD-1 mouse at 30 mg/kg measured for 480 mins by LC-ESI-MS/MS analysis; type: ADME, organism-based; details: in vivo; in short: as §1
[11] = Initial drug concentration in CD-1 mouse brain at 3 mg/kg, iv by LC-ESI-MS/MS analysis; type: ADME, organism-based; in short: as §1
[12] = AUC (0 to t) in CD-1 mouse plasma at 30 mg/kg, po measured for 480 mins by LC-ESI-MS/MS analysis; type: ADME, organism-based; set-up: time 480 min, dose 30 mg/kg; in short: as §1
[13] = AUC (0 to t) in CD-1 mouse brain at 3 mg/kg, iv measured for 480 mins by LC-ESI-MS/MS analysis; type: ADME, organism-based; details: in vivo, 8 h; in short: as §1
[14] = Cytotoxicity against human HepG2 cells assessed as non-toxic concentration incubated for 72 hrs by MTS assay; type: cell-based; details: read-out: MNCC
In short: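 HepG2 cells grown in MEM with 2 mM glutamine, 1% NEAA, 10% FBS at 37 °C, 5% CO2. Compounds tested in quadruplicate at 0.1, 1, 10 and 100 μM for 72 h; viability read by MTS (CellTiter 96 AQueous) assay. Doxorubicin 1 μM and CCCP 10 μM served as positive controls.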

[15] = AUC (0 to t) in CD-1 mouse brain at 30 mg/kg, po measured for 480 mins by LC-ESI-MS/MS analysis; type: ADME, organism-based; details: in vivo, 8 h; in short: as §1
[16] = Tmax in CD-1 mouse plasma at 30 mg/kg, po measured for 480 mins by LC-ESI-MS/MS analysis; type: ADME, organism-based; in short: as §1
[17] = Cmax in CD-1 mouse plasma at 30 mg/kg, po measured for 480 mins by LC-ESI-MS/MS analysis; type: ADME, organism-based; set-up: route oral, dose 30 mg/kg, time 480 min; in short: as §1
[18] = Ratio of drug level in brain to plasma in CD-1 mouse at 3 mg/kg, iv by LC-ESI-MS/MS analysis; type: ADME, organism-based; details: read-out: BPR; in short: as §1
[19] = MRT in CD-1 mouse plasma at 30 mg/kg, po measured for 480 mins by LC-ESI-MS/MS analysis; type: ADME, organism-based; in short: as §1
[20] = Initial plasma concentration in CD-1 mouse at 3 mg/kg, iv by LC-ESI-MS/MS analysis; type: ADME, organism-based; in short: as §1
[21] = AUC (0 to t) in CD-1 mouse plasma at 3 mg/kg, iv measured for 480 mins by LC-ESI-MS/MS analysis; type: ADME, organism-based; set-up: dose 3 mg/kg, time 480 min; in short: as §1
[22] = Ratio of drug level in brain to plasma in CD-1 mouse at 30 mg/kg, po by LC-ESI-MS/MS analysis; type: ADME, organism-based; details: read-out: BPR; in short: as §1
[23] = Tmax in CD-1 mouse brain at 30 mg/kg, po measured for 480 mins by LC-ESI-MS/MS analysis; type: ADME, organism-based; in short: as §1
[24] = Apparent oral clearance in CD-1 mouse at 30 mg/kg measured for 480 mins by LC-ESI-MS/MS analysis; type: ADME, organism-based; details: in vivo; in short: as §1
[25] = Half life in CD-1 mouse plasma at 30 mg/kg, po measured for 480 mins by LC-ESI-MS/MS analysis; type: ADME, organism-based; in short: as §1
[26] = MRT in CD-1 mouse brain at 30 mg/kg, po measured for 480 mins by LC-ESI-MS/MS analysis; type: ADME, organism-based; in short: as §1
[27] = Half life in CD-1 mouse brain at 3 mg/kg, iv measured for 480 mins by LC-ESI-MS/MS analysis; type: ADME, organism-based; in short: as §1
[28] = MRT in CD-1 mouse brain at 3 mg/kg, iv measured for 480 mins by LC-ESI-MS/MS analysis; type: ADME, organism-based; in short: as §1
[29] = Apparent oral volume of distribution at steady state in CD-1 mouse at 30 mg/kg measured for 480 mins by LC-ESI-MS/MS analysis; type: ADME, organism-based; details: in vivo; in short: as §1
[30] = Half life in CD-1 mouse brain at 30 mg/kg, po measured for 480 mins by LC-ESI-MS/MS analysis; type: ADME, organism-based; in short: as §1
[31] = Metabolic stability in mouse liver microsomes assessed as parent compound remaining at 50 microM preincubated for 5 mins followed by incubation with NADPH regenerating system for 120 mins by UPLC-MS analysis; type: ADME, Microsome; details: time 125 min, read-out: Stability
In short: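 Mouse liver microsomes 1 mg/mL in 0.1 M Tris-HCl pH 7.4 with 50 μM compound, preincubated 5 min at 37 °C, then started with NADPH regeneration system; stopped after 120 min at 37 °C with cold methanol, centrifuged, supernatant analysed by UPLC-MS for remaining parent and metabolites. Verapamil served as reference.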

[32] = target: Amyloid-beta precursor protein (Homo sapiens) (UniProt P05067); experiment: Inhibition of self-induced aggregation of amyloid beta (1 to 42) (unknown origin) expressed in Escherichia coli BL21(DE3) at 10 uM incubated for 60 mins by fluorescence based analysis

T1 sequence (P06276 whole entry): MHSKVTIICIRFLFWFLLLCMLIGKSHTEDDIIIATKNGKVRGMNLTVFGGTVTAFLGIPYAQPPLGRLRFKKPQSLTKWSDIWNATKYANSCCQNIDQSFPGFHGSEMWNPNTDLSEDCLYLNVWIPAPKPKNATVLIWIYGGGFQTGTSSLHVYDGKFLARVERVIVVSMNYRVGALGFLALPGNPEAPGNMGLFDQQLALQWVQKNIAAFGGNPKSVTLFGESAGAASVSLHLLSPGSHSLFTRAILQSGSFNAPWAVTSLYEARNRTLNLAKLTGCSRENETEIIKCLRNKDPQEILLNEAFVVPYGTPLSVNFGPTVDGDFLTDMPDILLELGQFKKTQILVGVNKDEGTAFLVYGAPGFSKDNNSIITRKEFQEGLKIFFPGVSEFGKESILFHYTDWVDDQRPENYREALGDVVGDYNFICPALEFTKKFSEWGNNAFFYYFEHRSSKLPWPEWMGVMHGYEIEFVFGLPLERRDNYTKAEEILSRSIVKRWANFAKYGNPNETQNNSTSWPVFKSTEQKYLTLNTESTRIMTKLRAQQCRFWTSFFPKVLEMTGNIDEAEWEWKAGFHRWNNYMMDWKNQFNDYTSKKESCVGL
Chain of Cholinesterase (Equus caballus, UniProt P81908) (P81908 whole entry): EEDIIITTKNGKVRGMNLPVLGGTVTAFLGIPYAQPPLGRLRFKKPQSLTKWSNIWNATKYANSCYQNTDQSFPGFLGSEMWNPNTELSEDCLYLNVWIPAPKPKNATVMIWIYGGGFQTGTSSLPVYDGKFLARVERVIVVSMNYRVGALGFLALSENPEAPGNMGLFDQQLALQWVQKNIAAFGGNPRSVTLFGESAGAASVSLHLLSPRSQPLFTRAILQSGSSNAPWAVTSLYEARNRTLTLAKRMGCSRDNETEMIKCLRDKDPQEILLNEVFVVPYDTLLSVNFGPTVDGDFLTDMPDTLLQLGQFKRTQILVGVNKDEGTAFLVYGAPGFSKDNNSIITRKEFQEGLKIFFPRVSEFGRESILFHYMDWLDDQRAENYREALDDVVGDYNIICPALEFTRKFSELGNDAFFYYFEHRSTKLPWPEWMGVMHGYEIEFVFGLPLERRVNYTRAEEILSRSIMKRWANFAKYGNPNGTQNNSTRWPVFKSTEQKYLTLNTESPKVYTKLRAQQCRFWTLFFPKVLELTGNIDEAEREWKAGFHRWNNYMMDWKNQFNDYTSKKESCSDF
Chain of Amyloid-beta precursor protein (Homo sapiens) (P05067 whole entry): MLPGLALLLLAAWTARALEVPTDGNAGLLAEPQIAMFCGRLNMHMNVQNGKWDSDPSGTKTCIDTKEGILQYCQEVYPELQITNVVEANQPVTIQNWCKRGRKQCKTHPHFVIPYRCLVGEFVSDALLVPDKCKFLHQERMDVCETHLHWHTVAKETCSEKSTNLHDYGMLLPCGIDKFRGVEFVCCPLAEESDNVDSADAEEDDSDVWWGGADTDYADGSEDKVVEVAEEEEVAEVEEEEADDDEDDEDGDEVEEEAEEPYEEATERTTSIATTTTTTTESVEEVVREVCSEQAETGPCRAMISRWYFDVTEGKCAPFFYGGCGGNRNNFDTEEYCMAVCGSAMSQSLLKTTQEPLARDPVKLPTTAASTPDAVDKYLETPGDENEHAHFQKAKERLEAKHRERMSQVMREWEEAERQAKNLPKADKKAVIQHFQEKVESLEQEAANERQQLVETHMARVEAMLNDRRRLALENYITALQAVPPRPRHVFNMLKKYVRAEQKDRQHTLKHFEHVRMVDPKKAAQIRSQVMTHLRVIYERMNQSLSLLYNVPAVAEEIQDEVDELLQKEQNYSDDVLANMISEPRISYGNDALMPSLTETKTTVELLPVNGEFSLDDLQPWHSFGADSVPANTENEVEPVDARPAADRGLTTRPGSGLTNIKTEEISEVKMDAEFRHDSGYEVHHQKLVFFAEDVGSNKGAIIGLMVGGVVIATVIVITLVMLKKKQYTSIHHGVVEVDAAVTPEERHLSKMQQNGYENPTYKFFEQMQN
Chain of Cholinesterase (Equus caballus) (P81908 whole entry): as the sequence (P81908 whole entry) above
Chain of 5-hydroxytryptamine receptor 6 (P50406 whole entry): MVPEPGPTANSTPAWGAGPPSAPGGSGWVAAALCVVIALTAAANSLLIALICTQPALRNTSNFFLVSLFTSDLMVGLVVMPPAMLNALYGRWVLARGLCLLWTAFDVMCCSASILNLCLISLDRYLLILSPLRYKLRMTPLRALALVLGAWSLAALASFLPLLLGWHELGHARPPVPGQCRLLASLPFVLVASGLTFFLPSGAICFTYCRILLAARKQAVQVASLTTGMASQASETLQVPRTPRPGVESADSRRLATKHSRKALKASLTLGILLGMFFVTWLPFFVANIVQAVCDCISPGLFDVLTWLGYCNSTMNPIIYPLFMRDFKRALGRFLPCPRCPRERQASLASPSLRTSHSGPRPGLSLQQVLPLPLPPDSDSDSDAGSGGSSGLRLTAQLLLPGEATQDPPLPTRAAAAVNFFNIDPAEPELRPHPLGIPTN

## CC(C)(C)OC(=O)N1CCCC(CNCCOc2cccc3c2ccn3Cc2ccccc2)C1 (stereo not given)
Cholinesterase [1]
  IC50: 0.011 µM
[2]
  inhibition: 79.4%
[3]
  Ki: 0.369 µM
Cholinesterase [4]
  IC50: 0.115 µM
Cholinesterase [5]
  inhibition: > 50%
[6]
  inhibition: Active

## CC(C)(C)OC(=O)N1CCCC(CNCCOc2cccc3c2CCN3Cc2ccccc2)C1 (stereo not given)
Cholinesterase [1]
  IC50: 0.0257 µM
[2]
  inhibition: 79.7%
[3]
  Ki: 1.07 µM
Cholinesterase [4]
  IC50: 0.175 µM
Cholinesterase [5]
  inhibition: > 50%
[6]
  inhibition: Active

## O=S(=O)(c1ccccc1)n1ccc2c(OCCNCC3CCCCC3)cccc21
[7]
  half-life: 5.53 h
[8]
  Cmax: 2.81 µg/mL
[9]
  MRT: 3.18 h
[10]
  bioavailability: 28.7%
[11]
  C0: 0.404 µg/mL
Cholinesterase [1]
  IC50: 0.0899 µM
[12]
  AUC(0-t) at 8 h: 1.8 µg·h/mL
[13]
  AUCt: 125194 ng·min/g
[14]
  MNTC at 72 h: ≤ 1000 nM
[15]
  AUCt: 734469 ng·min/g
[16]
  Tmax: 1 h
[17]
  Cmax: 0.532 µg/mL
[18]
  Kp: 3.33
[19]
  MRT: 3.24 h
[20]
  C0: 0.176 µg/mL
[21]
  AUC(0-t) at 8 h: 0.627 µg·h/mL
[22]
  Kp: 6.79
[23]
  Tmax: 1 h
[24]
  CL/F: 11.3 L/h/kg
[25]
  half-life: 4.97 h
[26]
  MRT: 3.24 h
[27]
  half-life: 2.97 h
[28]
  MRT: 2.83 h
[29]
  Vd/F: 81.4 L/kg
[30]
  half-life: 3 h
Cholinesterase [4]
  IC50: 0.551 µM
[31]
  remaining at 2 h, 50 µM: 59%

## O=S(=O)(c1ccccc1)n1ccc2c(N3CCN(CCCCCCNc4c5c(nc6ccccc46)CCCC5)CC3)cccc21
[32]
  inhibition: 30%
